This is an account of results in ChEMBL document CHEMBL5126598, “Defined stereoisomers of 2″-amino NAD+ and their activity against human sirtuins and a bacterial (ADP-ribosyl) transferase” (Bioorg Med Chem, 2022).

The structures appear in SMILES notation.

The target of series [1] is T1, NAD-dependent protein deacetylase sirtuin-1 (Homo sapiens) (UniProt Q96EB6).
T1 sequence (whole entry): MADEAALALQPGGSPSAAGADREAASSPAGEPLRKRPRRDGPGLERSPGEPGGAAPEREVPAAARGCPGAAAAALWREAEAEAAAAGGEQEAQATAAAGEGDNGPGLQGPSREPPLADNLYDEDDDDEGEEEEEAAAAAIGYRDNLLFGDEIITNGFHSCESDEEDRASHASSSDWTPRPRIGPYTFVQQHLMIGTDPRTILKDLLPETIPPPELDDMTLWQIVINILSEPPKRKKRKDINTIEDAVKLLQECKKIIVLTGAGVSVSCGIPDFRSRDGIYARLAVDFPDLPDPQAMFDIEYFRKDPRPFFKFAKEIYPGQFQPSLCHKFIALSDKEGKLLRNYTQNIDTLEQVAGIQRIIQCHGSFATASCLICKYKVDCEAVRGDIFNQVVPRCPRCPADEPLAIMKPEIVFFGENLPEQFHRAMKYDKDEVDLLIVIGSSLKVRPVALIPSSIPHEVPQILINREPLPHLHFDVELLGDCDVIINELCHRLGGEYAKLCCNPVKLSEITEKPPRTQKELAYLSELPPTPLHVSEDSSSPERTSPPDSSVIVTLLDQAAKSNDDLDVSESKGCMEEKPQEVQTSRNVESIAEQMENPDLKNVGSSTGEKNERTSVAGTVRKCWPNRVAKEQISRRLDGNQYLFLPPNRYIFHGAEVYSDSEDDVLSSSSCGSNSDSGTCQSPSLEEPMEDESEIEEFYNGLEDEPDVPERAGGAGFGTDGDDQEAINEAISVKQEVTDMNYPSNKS
Description: Inhibition of human SIRT1 using fluorogenic ZMAL as substrate at 250 uM incubated for 4 hrs in the presence of beta-NAD+ as cofactor by fluorescence based microplate reader analysis relative to control. Put shortly: (§1)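 Recombinant SIRT1, SIRT2 or SIRT3 (0.5 U) in 50 mM Tris/HCl, 137 mM NaCl, 2.7 mM KCl with ZMAL 10.5 μM, β-NAD+ 500 μM and 8.3% (v/v) DMSO (final), plus compound; 4 h at 37 °C with shaking. Trypsin stop solution containing 8 mM nicotinamide added, 20 min at 37 °C, then fluorescence read. Single concentrations tested first; IC50 only for near-complete inhibitors; means of 3 experiments.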

Series [2] addresses T2, NAD-dependent protein deacetylase sirtuin-2 (Homo sapiens, UniProt Q8IXJ6).
T2 sequence (Q8IXJ6 whole entry): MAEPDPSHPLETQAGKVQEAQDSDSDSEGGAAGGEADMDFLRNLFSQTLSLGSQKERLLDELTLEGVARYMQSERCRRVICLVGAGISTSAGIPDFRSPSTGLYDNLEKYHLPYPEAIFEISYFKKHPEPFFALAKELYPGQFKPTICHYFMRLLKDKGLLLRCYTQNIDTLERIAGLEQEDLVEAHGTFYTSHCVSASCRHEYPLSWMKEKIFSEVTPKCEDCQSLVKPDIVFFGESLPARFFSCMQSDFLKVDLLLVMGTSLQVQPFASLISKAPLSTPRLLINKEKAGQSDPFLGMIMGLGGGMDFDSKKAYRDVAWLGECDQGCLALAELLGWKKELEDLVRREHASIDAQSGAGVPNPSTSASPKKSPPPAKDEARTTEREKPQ
Description: Inhibition of human SIRT2 using fluorogenic ZMAL as substrate incubated for 4 hrs in the presence of beta-NAD+ as cofactor by fluorescence based microplate reader analysis. A digest of the protocol:
as §1

Series [3] deals with T3, SIRT2 (NAD-dependent protein deacetylase sirtuin-2) (Homo sapiens, UniProt Q8IXJ6).
T3 sequence (Q8IXJ6 whole entry): T2 sequence (Q8IXJ6 whole entry)
In words: Chemical stability of the compound in sirtuin assay buffer at pH 8.0 assessed as human SIRT2 mediated nicotinamide cleavage measured upto 4 hrs in the presence of ZMAL substrate by HPLC analysis. The series is classed as ADME. Particulars: pH 8, probe ZMAL substrate, read-out: Activity.

Series [4] concerns the target T4, NAD-dependent protein deacetylase sirtuin-3, mitochondrial (Homo sapiens) (UniProt Q9NTG7).
T4 sequence (whole entry): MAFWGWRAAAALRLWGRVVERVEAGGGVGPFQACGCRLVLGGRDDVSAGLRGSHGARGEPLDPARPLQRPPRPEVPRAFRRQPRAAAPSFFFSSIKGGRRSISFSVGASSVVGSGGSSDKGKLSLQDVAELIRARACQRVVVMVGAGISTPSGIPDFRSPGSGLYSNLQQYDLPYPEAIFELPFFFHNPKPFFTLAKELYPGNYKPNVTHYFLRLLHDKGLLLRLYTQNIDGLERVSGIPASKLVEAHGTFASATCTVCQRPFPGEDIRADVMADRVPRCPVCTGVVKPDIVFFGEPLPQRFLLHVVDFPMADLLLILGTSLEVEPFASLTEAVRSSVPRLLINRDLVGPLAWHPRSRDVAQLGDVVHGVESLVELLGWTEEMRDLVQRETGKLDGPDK
Description: Inhibition of human SIRT3 using fluorogenic ZMAL as substrate at 250 uM incubated for 4 hrs in the presence of beta-NAD+ as cofactor by fluorescence based microplate reader analysis relative to control. A digest of the protocol:
as §1

Series [5] deals with T4, NAD-dependent protein deacetylase sirtuin-3, mitochondrial (Homo sapiens). In words: Inhibition of human SIRT3 using fluorogenic ZMAL as substrate at 100 uM incubated for 4 hrs in the presence of beta-NAD+ as cofactor by fluorescence based microplate reader analysis relative to control. Put shortly: as §1
Series [6] can be described thus: Chemical stability of the compound in sirtuin assay buffer at pH 8.0 assessed as nicotinamide cleavage measured every 60 mins for 4 hrs by HPLC analysis. It is filed as physicochemical. Particulars: read-out: Activity.
The target in series [7] is T1, NAD-dependent protein deacetylase sirtuin-1 (Homo sapiens). In words: Inhibition of human SIRT1 using fluorogenic ZMAL as substrate at 100 uM incubated for 4 hrs in the presence of beta-NAD+ as cofactor by fluorescence based microplate reader analysis relative to control. A digest of the protocol:
as §1

The test system of series [8] is Photorhabdus luminescens. In words: Displacement of [32P]NAD+ from Photorhabdus luminescens TccC3hvr ART domain assessed as inhibition of ADP-ribosylation of alpha-skeletal muscle actin at 100 uM preincubated for 15 mins followed by TccC3hvr addition and measured after 6 mins by SDS-PAGE based autoradiography. Particulars: time 21.0 min. A digest of the protocol:
(§2)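 α-Skeletal muscle actin 1 μM with 1 μM NAD+ plus [32P]NAD+ (0.5 μCi per sample) in G buffer (5 mM Tris-HCl, 0.2 mM CaCl2, 0.2 mM ATP, 0.5 mM DTT, pH 8.0). Compound (10, 30 or 100 μM) preincubated 15 min at 21 °C, then 70 nM TccC3hvr ART domain added; 6 min at 21 °C, stopped with SDS Laemmli buffer. SDS-PAGE (12.5%), autoradiography; % inhibition versus control.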

In series [9] the test system is Photorhabdus luminescens. Description: Displacement of [32P]NAD+ from Photorhabdus luminescens TccC3hvr ART domain assessed as inhibition of ADP-ribosylation of alpha-skeletal muscle actin preincubated for 15 mins followed by TccC3hvr addition and measured after 6 mins by SDS-PAGE based autoradiography. Particulars: dose 10-100 µM, time 21.0 min, DDE = dose-dependent effect. A digest of the protocol: as §2

Series [10] can be described thus: Chemical stability of the compound in sirtuin assay buffer at pH 8.0 assessed as nicotinamide cleavage measured every 30 mins for 4 hrs by HPLC analysis. It is filed as physicochemical. Particulars: read-out: Activity.
In series [11] the target is T5, NAD-dependent protein deacetylase sirtuin-1 (Homo sapiens, UniProt Q96EB6).
T5 sequence (Q96EB6 whole entry): T1 sequence (whole entry)
In words: Inhibition of human SIRT1 using fluorogenic ZMAL as substrate incubated for 4 hrs in the presence of beta-NAD+ as cofactor by fluorescence based microplate reader analysis. Put shortly: as §1

For series [12], the target named is T4, NAD-dependent protein deacetylase sirtuin-3, mitochondrial (Homo sapiens). In words: Inhibition of human SIRT3 using fluorogenic ZMAL as substrate at 1 mM incubated for 4 hrs in the presence of beta-NAD+ as cofactor by fluorescence based microplate reader analysis relative to control. A digest of the protocol: as §1
Series [13] concerns the target T6, NAD-dependent protein deacetylase sirtuin-2 (Homo sapiens) (UniProt Q8IXJ6).
T6 sequence (whole entry): T2 sequence (Q8IXJ6 whole entry)
Description: Inhibition of human SIRT2 using fluorogenic ZMAL as substrate at 250 uM incubated for 4 hrs in the presence of beta-NAD+ as cofactor by fluorescence based microplate reader analysis relative to control. A digest of the protocol:
as §1

Usually inhibition stands for the change of the read-out against control, counted positive when it falls. Broadly, the IC50 is the concentration needed to halve the response being measured. For `NC(=O)c1ccc[n+]([C@H]2O[C@H](COP(=O)(O)OP(=O)(O)OC[C@H]3O[C@@H](n4cnc5c(N)ncnc54)[C@H](O)[C@@H]3O)[C@@H](O)[C@H]2N)c1`, the inhibition in series [1] is 63%; in series [4] it was 13%; in series [5] it was 8%; in [7] it was 13%. Also, in [2], the IC50 stood at 118 µM. The metabolised at 4 h in series [3] worked out at 4.1%. The degraded at 4 h in [6] was 4.1%.

Regarding `NC(=O)c1ccc[n+]([C@@H]2O[C@H](COP(=O)(O)OP(=O)(O)OC[C@H]3O[C@@H](n4cnc5c(N)ncnc54)[C@H](O)[C@@H]3O)[C@@H](O)[C@H]2N)c1`, the inhibition in series [1] is 65%; in [4], 19%; in [8], 77%; in series [5], 12%; in [9], “Dde”; in [7], 18%. In [2], the IC50 amounted to 151 µM. Moreover, the metabolised at 4 h in series [3] amounted to 15.1%. In series [10], the degraded at 4 h was determined as 8.4%.

As to `NC(=O)c1ccc[n+]([C@@H]2O[C@H](COP(=O)(O)OP(=O)(O)OC[C@H]3O[C@@H](n4cnc5c(N)ncnc54)[C@H](O)[C@@H]3O)[C@@H](O)[C@@H]2N)c1`, the IC50 in [11] is 176 µM; in [2] it was 153 µM. Besides, in series [12], the inhibition is 47%.

As for `[N-]=[N+]=N[C@@H]1C([n+]2cccc(C(N)=O)c2)O[C@H](COP(=O)(O)OP(=O)(O)OC[C@H]2O[C@@H](n3cnc4c(N)ncnc43)[C@H](O)[C@@H]2O)[C@H]1O` (stereo partly specified), the inhibition in [13] worked out at 21%; in series [4], 34%.
